In data set [1] the target is T1, 3-oxo-5-alpha-steroid 4-dehydrogenase 1 (Homo sapiens, UniProt P18405).
T1 sequence (P18405 whole entry): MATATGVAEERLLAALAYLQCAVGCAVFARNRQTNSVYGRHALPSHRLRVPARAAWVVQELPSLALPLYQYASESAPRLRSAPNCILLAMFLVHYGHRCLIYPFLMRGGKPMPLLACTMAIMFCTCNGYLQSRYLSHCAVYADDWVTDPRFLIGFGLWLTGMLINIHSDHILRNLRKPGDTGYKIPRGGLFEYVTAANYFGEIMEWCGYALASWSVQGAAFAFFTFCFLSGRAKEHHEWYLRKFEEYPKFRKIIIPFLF
Put plainly: Log of inhibitory concentration against human recombinant steroid 5-alpha-reductase type I in stably transfected chinese hamster ovary (CHO) 1827 cells using [3H]testosterone. In short, it runs like this: (§1)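 Intact stably transfected CHO 1827 cells expressing human recombinant 5αR-1 were incubated 30 min with [3H]-testosterone at its Km (2 μM) plus inhibitor over 10^-9–10^-5 M. IC50 was obtained by four-parameter logistic fit. Finasteride served as reference inhibitor across repeated assays.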

The nature of data set [2]: Partition coefficient (logP). The class given is physicochemical. The following applies: octanol/water.
Data set [3] has as its target T1, 3-oxo-5-alpha-steroid 4-dehydrogenase 1. Put plainly: Inhibitory concentration against human recombinant steroid 5-alpha-reductase type I in stably transfected chinese hamster ovary (CHO) 1827 cells using [3H]testosterone. In outline:
as §1

Data set [4] concerns the target T2, 3-oxo-5-alpha-steroid 4-dehydrogenase 2 (Homo sapiens, UniProt P31213).
T2 sequence (P31213 whole entry): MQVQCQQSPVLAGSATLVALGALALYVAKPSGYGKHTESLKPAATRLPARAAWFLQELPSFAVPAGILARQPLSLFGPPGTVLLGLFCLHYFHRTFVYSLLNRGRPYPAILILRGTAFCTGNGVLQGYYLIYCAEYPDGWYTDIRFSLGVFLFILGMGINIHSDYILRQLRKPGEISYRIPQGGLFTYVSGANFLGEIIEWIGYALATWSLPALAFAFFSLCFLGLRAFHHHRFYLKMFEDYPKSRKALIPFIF
Put plainly: Inhibitory concentration against human recombinant steroid 5-alpha-reductase type 2 in stably transfected chinese hamster ovary 1827 cells using [3H]testosterone. In short, it runs like this:
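Intact stably transfected CHO 1827 cells incubated 30 min with [3H]testosterone at its Km concentration plus inhibitor over 10^-9–10^-5 M. IC50 fitted by four-parameter logistic equation. Finasteride run as reference inhibitor to check interassay reproducibility.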

`COC(=O)c1cccc(OC(=O)c2ccc3c(c2)CCC2=C(C)C(=O)CCN23)c1`: the concentration for half-maximal inhibition (IC50) in data set [1] was 955 nM; in data set [3], 965 nM. This compound registered a logP in data set [2] of 4.86.

As to `CC1=C2CCc3cc(OCc4cc(C(F)(F)F)ccc4C(F)(F)F)ccc3N2CCC1=O`, the IC50 is 389 nM in data set [1] and 393 nM in data set [3]. In data set [2], the logP came out at 6.41.

As for `C=Cc1ccc2c(c1)CCC1=C(C)C(=O)CCN12`, the IC50 in data set [1] was 21.4 nM; in data set [3], 21.6 nM. Moreover, in data set [2], the logP amounted to 3.57.

For `CC1=C2CCc3cc(OCc4ccc(Cl)cc4)ccc3N2CCC1=O`, the figures for the IC50 in data set [1] and in data set [3] were 93.3 nM and 92.9 nM, respectively. The logP in data set [2] turned out to be 5.35.

Consider `CC1=C2CCc3cc(Br)ccc3N2CCC1=O`, for which the IC50 in data set [1] is 8.13 nM; in data set [3] it was 8.1 nM. In data set [2], this compound gave a lipophilicity (logP) of 3.88.

As to `CC1=C2CCc3cc(C#Cc4ccccc4)ccc3N2CCC1=O`, the results for the IC50 in data set [1] and in data set [3] were 8.71 nM and 8.75 nM, respectively. This compound registered a logP in data set [2] of 5.49.

For `COc1ccc2c(c1)CCC1=C(C)C(=O)CCN12`, the IC50 in data set [1] is 182 nM; in data set [3] it was 178 nM. The log partition coefficient (logP) in data set [2] turned out to be 2.87.

In the case of `Cc1ccc2c(c1)CCC1=CC(=O)CCN12`, in data set [2], the lipophilicity (logP) turned out to be 2.83.

`CC1=C2CCc3cc(-c4cccnc4)ccc3N2CCC1=O`: the half-inhibitory concentration (IC50) in data set [1] and in data set [3] was 170 nM in each case. Further, the logP in data set [2] was 3.35.

As to `CC1=C2CCc3cc(C(=O)Oc4ccccc4)ccc3N2CCC1=O`, the IC50 in data set [1] was 933 nM; in data set [3], 942 nM. In data set [2], the logP was determined as 4.64.

Compound `CC1=C2CCc3cc(C)ccc3N2CCC1=O` had a logP in data set [2] of 3.35.

Take `CCOC(=O)c1ccc2c(c1)CCC1=C(C)C(=O)CCN12`: the IC50 in data set [1] was 219 nM; in data set [3], 221 nM. The compound further had a logP in data set [2] of 3.66.

Regarding `COC(=O)c1ccc2c(c1)CCC1=C(C)C(=O)CCN12`, the IC50 in data set [1] and in data set [3] was 117 nM in each case. Further, the logP in data set [2] is 3.13.

Turning to `CC1=C2CCc3cc(C(=O)OCc4ccccc4)ccc3N2CCC1=O`, the IC50 in data set [1] was 97.7 nM; in data set [3], 96.8 nM. Further, in data set [2], the logP came to 4.96.

With `CC1=C2CCc3cc(Cl)ccc3N2CCC1=O`, the IC50 in data set [1] was 5.62 nM; in data set [3], 5.8 nM. Besides, the log partition coefficient (logP) in data set [2] came to 3.73.

`CC1=C2CCc3ccccc3N2CCC1=O` yielded a lipophilicity (logP) in data set [2] of 2.85.

Turning to `CC1=C2CCc3cc(OCc4ccc(C(F)(F)F)cc4C(F)(F)F)ccc3N2CCC1=O`, the IC50 in data set [1] is 148 nM; in data set [3], 149 nM. This compound had a log partition coefficient (logP) in data set [2] of 6.41.

Take `CC1=C2CCc3cc(OCc4ccccc4)ccc3N2CCC1=O`: the IC50 in data set [1] is 112 nM; in data set [3], 111 nM. Further, the logP in data set [2] came to 4.64.

As for `CC1=C2CCc3cc(-c4ccco4)ccc3N2CCC1=O`, the values for the IC50 in data set [1] and in data set [3] were 132 nM and 133 nM, respectively. In addition, the log partition coefficient (logP) in data set [2] amounted to 4.12.

On to `CC1=C2CCc3cc(C(=O)Oc4ccc(C(C)(C)C)cc4)ccc3N2CCC1=O`, for which the values for the IC50 in data set [1] and in data set [3] were 562 nM and 560 nM, respectively. Further, the lipophilicity (logP) in data set [2] turned out to be 6.47.

As for `CC1=C2CCc3cc(OCc4cccc(Cl)c4)ccc3N2CCC1=O`, the values for the half-inhibitory concentration (IC50) in data set [1] and in data set [3] were 93.3 nM and 93 nM, respectively. In data set [2], this compound registered a lipophilicity (logP) of 5.35.

With `CC1=C2CCc3cc(OCc4ccc(C(F)(F)F)cc4)ccc3N2CCC1=O`, the IC50 in data set [1] was 83.2 nM; in data set [3], 83.7 nM. The logP in data set [2] was 5.52.

Regarding `CC1=C2CCc3cc(/C=C/c4ccccc4)ccc3N2CCC1=O`, the IC50 in data set [1] and in data set [3] was 380 nM in each case. In data set [2], this compound yielded a logP of 5.54.

As for `CC1=C2CCc3cc(/C=C\c4ccccc4)ccc3N2CCC1=O`, the half-inhibitory concentration (IC50) was 14.1 nM in data set [1] and 14.2 nM in data set [3]. Further, the logP in data set [2] was 5.54.

As for `CC1=C2CCc3cc(-c4ccccc4)ccc3N2CCC1=O`, the IC50 in data set [1] is 129 nM; in data set [3], 128 nM. In data set [2], this compound yielded a logP of 4.74.

Turning to `CC1=C2CCc3cc(C(=O)OC(C)C)ccc3N2CCC1=O`, the concentration for half-maximal inhibition (IC50) in data set [1] was 724 nM; in data set [3] it was 731 nM. The same compound returned a logP in data set [2] of 3.97.

Regarding `CCc1ccc2c(c1)CCC1=C(C)C(=O)CCN12`, the half-inhibitory concentration (IC50) was 14.1 nM in data set [1] and 14 nM in data set [3]. Also, the lipophilicity (logP) in data set [2] was 3.88.

For `CC1=C2CCc3cc(C(=O)Oc4ccc(C)cc4)ccc3N2CCC1=O`, the half-maximal inhibitory concentration (IC50) in data set [1] and in data set [3] was 1050 nM throughout. Further, the logP in data set [2] amounted to 4.05.

`COC(=O)c1ccc(OC(=O)c2ccc3c(c2)CCC2=C(C)C(=O)CCN23)cc1`: the concentration for half-maximal inhibition (IC50) in data set [1] was 120 nM; in data set [3], 121 nM. Also, the logP in data set [2] came out at 4.86.

In data set [2], `O=C1C=C2CCc3cc(Cl)ccc3N2CC1` yielded a logP of 3.22.

On to `CC1=C2CCc3cc(-c4cccs4)ccc3N2CCC1=O`, for which the 50% inhibitory concentration (IC50) in data set [1] was 79.4 nM; in data set [3], 79 nM. In data set [2], the logP is 4.62.

For `CC1=C2CCc3cc(C(=O)OC(C)(C)C)ccc3N2CCC1=O`, the half-maximal inhibitory concentration (IC50) in data set [1] and in data set [3] was 1000 nM in each case. In addition, the lipophilicity (logP) in data set [2] stood at 4.37.

As for `CC1=C2CCc3cc(OCc4ccccc4Cl)ccc3N2CCC1=O`, the half-inhibitory concentration (IC50) was 195 nM in data set [1] and 194 nM in data set [3]. The logP in data set [2] turned out to be 5.35.

In data set [2], `O=C1C=C2CCc3ccccc3N2CC1` displayed a log partition coefficient (logP) of 2.33.

Regarding `CC(C)(C)NC(=O)[C@H]1CC[C@H]2[C@@H]3CC[C@H]4NC(=O)C=C[C@]4(C)[C@H]3CC[C@]12C` [FINASTERIDE], in data set [4], the IC50 is 21 nM.

The term IC50 denotes the concentration at which inhibition is half-maximal. Usually logP stands for the decadic logarithm of the partition coefficient of the neutral form, usually between octanol and water. Low values mean lower lipophilicity, high ones higher lipophilicity.

Values taken from ChEMBL document CHEMBL1148350, “Synthesis, biological activity, and three-dimensional quantitative structure-activity relationship model for a series of benzo[c]quinolizin-3-ones, nonsteroidal inhibitors of human steroid 5alpha-reductase 1” (J Med Chem, 2004).
